Shown are actives, neighbours in structure and some others; about 3.4% of the full set was active somewhere.
PolyA inh – blocks polyadenylation in yeast reporter cells; S. cerevisiae SKY197-pL101 polyadenylation reporter, beta-gal luminescence; efflux-impaired pdr1/pdr3 knockout yeast; score 100 = 6 SD above DMSO; 300,000 tested, 0.02% active; activity score, % at 12 µM; AID 1875;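 active means lowest replicate activity score at least 50, where 100 means six control SD above control mean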;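 further: yeast exposed to compound for 9 h at 30 °C; higher score means more reporter readthrough which indicates perturbed polyadenylation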
AHR act – activates the human aryl hydrocarbon receptor; P35869; AHR-responsive luciferase reporter cells, luminescence; activation, % at 5 µM; 320,000 tested, 2.5% active; AID 2796; in the data active means activation above about 47%;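 further: 0% = vehicle wells and 100% = reference agonist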
A3A deaminase – blocks human APOBEC3A ssDNA deamination | recombinant A3A, FAM/TAMRA ssDNA deamination fluorescence | inhibition, % at 20 µM | P31941 | 330,000 tested, 0.41% active;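 active means at least 40% inhibition at 20 µM here, with at most 30% in a related deaminase screen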;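 further: plate controls were A3A with DMSO for no effect and wells lacking A3A enzyme for full effect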
Target sequence (P31941 whole entry, looked up): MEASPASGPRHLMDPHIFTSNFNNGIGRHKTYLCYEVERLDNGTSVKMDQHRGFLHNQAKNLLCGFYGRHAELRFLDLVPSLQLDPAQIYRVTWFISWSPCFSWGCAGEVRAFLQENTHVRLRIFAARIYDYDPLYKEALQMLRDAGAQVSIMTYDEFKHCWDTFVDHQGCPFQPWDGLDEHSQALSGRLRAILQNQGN
APOBEC3G inh – blocks human APOBEC3G single-stranded DNA deamination. AID 493012. inhibition, % at 20 µM. Q9HC16. 330,000 tested, 0.28% active. recombinant A3G, ssDNA deamination FAM/TAMRA fluorescence;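 active means inhibition of at least 40% at 20 µM, with no more than 30% in the related APOBEC3A deaminase screen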;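 further: plate controls were DMSO wells with A3G for no effect and wells lacking A3G enzyme for full effect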
Arrestin-AP2 inh – human beta-arrestin and AP2 interaction inhibition. FITC-arrestin peptide / GST-AP2 beads, flow cytometry; AP2 beta2 appendage carries R879A mutation. inhibition, % at 10 µM. 340,000 tested, 0.31% active. AID 504490;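 active means inhibition above a set limit, near 3 SD of compounds lacking own fluorescence, cut at about 54% in these data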;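 further: plate controls were DMSO wells for no effect and 5 µM unlabelled arrestin peptide for full effect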
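Material – GST-tagged AP2 beta2-adaptin appendage (R879A) on 4 µm glutathione beads · Probe or stimulus – fluorescein-tagged arrestin peptide at 50 nM final · Timing – 12 min plus 1 h, RT · Detection – bead flow cytometry, FITC channel · Read-out basis – inhibition as reduced fluorescein signal on beads, percent · Medium – PBS plus Tween 20 (0.05%) and BSA (0.1%)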
UCH37 inh – inhibitors of human deubiquitinating enzyme UCH37; Q9Y5K5; purified proteasome/UCH37, Ub-AMC cleavage fluorescence; inhibition, % (no concentration beside the values); 330,000 tested, 0.33% active;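 active means mean inhibition over replicate wells above about 20%, limit read from the data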;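 further: 0% = compound-free wells with enzyme and 100% = wells lacking proteasome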
Target sequence (Q9Y5K5 whole entry, looked up): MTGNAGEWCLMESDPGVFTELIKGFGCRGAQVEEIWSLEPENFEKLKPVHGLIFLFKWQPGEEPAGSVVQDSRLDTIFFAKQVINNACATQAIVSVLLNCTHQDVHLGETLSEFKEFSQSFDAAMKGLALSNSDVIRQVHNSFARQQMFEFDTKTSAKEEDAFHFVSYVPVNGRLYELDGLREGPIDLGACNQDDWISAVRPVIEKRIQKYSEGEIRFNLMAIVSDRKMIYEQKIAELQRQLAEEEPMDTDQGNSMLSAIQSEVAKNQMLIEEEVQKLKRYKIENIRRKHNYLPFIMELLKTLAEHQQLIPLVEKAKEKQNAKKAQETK
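Test system – human UCH37 enzyme supplied as purified proteasome complex · Incubation – 30 min preincubation with enzyme, 25 min cleavage at room temperature · Detection – AMC fluorescence from Ub-AMC cleavage, excitation 355 nm, emission 460 nm · Benchmarks – no-proteasome wells (full inhibition) and compound-free wells (no inhibition)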
AHR act confirm – human AHR activation, confirmation; shares compounds with AHR act; human cells, AHR-responsive luciferase reporter, luminescence; activation, % at 9 µM; 2,300 tested, 87% active; AID 2845; in the data active means activation above about 49%;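 further: HepG2 hepatoma cells carrying a DRE-driven firefly luciferase reporter; 0% = vehicle wells and 100% = reference agonist wells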
PXR counter – PXR activation, counter-screen for AHR activators. shares compounds with AHR act. cell-based PXR reporter, luciferase luminescence. activation, % at 11.6 µM. 2,300 tested, 88% active; in the data active means activation above about 11%;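 further: human hepatoma DPX-2 cells expressing full-length human PXR; 0% = DMSO and 100% = reference agonist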
APOBEC3A confirm – APOBEC3A (human) deaminase inhibition, confirmed. shares compounds with A3A deaminase. recombinant A3A, ssDNA deaminase UDG fluorescence assay. inhibition, % at 20 µM. 1,400 tested, 63% active. AID 493151;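 active means inhibition reaching a set limit, 80% of the first screen's cutoff, at 20 µM in any replicate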;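 further: plate controls were DMSO wells with A3A for no effect and wells lacking A3A enzyme for full effect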
UDG ctr A3A – counter-screen for APOBEC3A inhibitors: UDG; 1,000 tested, under 10 active; inhibition, % at 20 µM; UDG counterscreen, FAM/TAMRA uracil oligo fluorescence; shares compounds with A3A deaminase; AID 504714; call rule not given here
An asterisk follows results filed as active.

CC(=NOC(=O)N(C)C)c1ncc(C(F)(F)F)cc1N1CCOCC1 was read as UCH37 inh 3.
`COc1ccc(CN2C(=O)NC(=O)/C(=C\c3cc(OC)c(OC)c(OC)c3)C2=O)cc1` gave PolyA inh -4, AHR act -1, A3A deaminase 0, APOBEC3G inh -4, Arrestin-AP2 inh -4 and UCH37 inh 7.
`C=C1C(O)(c2ccccc2)C2CC[N+]1(C)CC2` (configuration not stated) gave PolyA inh 16, AHR act -2, A3A deaminase 76*, APOBEC3G inh 22, Arrestin-AP2 inh -8, UCH37 inh 3, APOBEC3A confirm 74* and UDG ctr A3A 5.
Screening C[N+]12CCC(CC1)C(C#N)(N1CCOCC1)C2 (configuration not stated) returned PolyA inh 23, AHR act -3, A3A deaminase 46*, APOBEC3G inh 17, Arrestin-AP2 inh -21, UCH37 inh 3, APOBEC3A confirm 81* and UDG ctr A3A -1.
`O=C(NN=C1CN2CCC1CC2)c1cccc(O)c1` gave UCH37 inh 2.
Screening CCCC[N+]12CCC(CC1)C(=C(c1ccccc1)c1ccccc1)C2 returned PolyA inh -4, AHR act 0, A3A deaminase 97*, APOBEC3G inh 12, Arrestin-AP2 inh -7, UCH37 inh 2, APOBEC3A confirm 71* and UDG ctr A3A 0.
For Cc1cc(/C=C2\C(=O)NC(=O)N(c3ccc(Br)cc3)C2=O)c(C)n1-c1cc(C(=O)O)cc(C(=O)O)c1 the results were PolyA inh 15, AHR act -1, A3A deaminase 80, APOBEC3G inh 47 and Arrestin-AP2 inh 4.
`O=C1CN=C(c2ccc(Br)cc2)c2oc3ccccc3c2N1` gave PolyA inh 2, AHR act 82*, A3A deaminase -3, APOBEC3G inh -5, Arrestin-AP2 inh 16, UCH37 inh 1, AHR act confirm 108* and PXR counter 29*.
`O=C1CN=C(c2ccc(F)cc2)c2oc3ccccc3c2N1` gave PolyA inh -13, AHR act 3, A3A deaminase 2, APOBEC3G inh -6, Arrestin-AP2 inh -4 and UCH37 inh 3.
For NC(=N[N+](=O)[O-])N1CCN(C(=O)c2ccccn2)CC1 the results were UCH37 inh 1.
COC(=O)C1C2c3ccccc3OC1(C)N=c1sc(=Cc3cnn(C)c3)c(=O)n12 (configuration not stated) was read as UCH37 inh 2.
Cc1cc(N=Nc2ccccc2C)ccc1N was read as PolyA inh -10, AHR act 80*, A3A deaminase 5, APOBEC3G inh 4, Arrestin-AP2 inh -9, UCH37 inh 9, AHR act confirm 130* and PXR counter 12*.
COc1ccc(N=C2SCCCN2C)cc1 was read as PolyA inh -13, AHR act 3, A3A deaminase 48*, APOBEC3G inh 24, Arrestin-AP2 inh -25, UCH37 inh 2, APOBEC3A confirm 72* and UDG ctr A3A 1.
Cc1nc2cc([N+](=O)[O-])ccc2c(=O)n1-c1ccc(Br)cc1 was read as PolyA inh -19, AHR act 87*, A3A deaminase -7, APOBEC3G inh -10, Arrestin-AP2 inh -9, UCH37 inh 3, AHR act confirm 34 and PXR counter 11*.
Screening Cc1nc2ccc(Cl)cc2c(=O)n1-c1ccc([N+](=O)[O-])cc1 returned PolyA inh -18, AHR act 140*, A3A deaminase -5, APOBEC3G inh -11, Arrestin-AP2 inh 6, UCH37 inh 2, AHR act confirm 4 and PXR counter 11*.
Screening CCOC(=O)/C(CCCN(CC)CC)=N\O returned PolyA inh 4, AHR act 0, A3A deaminase 75*, APOBEC3G inh 19, Arrestin-AP2 inh -5, APOBEC3A confirm 78* and UDG ctr A3A 1.
Screening Cc1sc2ncnc(N3CCC(C(=O)Nc4ccc(C#N)c(Cl)c4)CC3)c2c1C returned PolyA inh 6, AHR act -2, A3A deaminase 53*, APOBEC3G inh 7, Arrestin-AP2 inh -21 and APOBEC3A confirm 10.
Screening NC(N)=N/N=C/c1cn(-c2ccccc2)nc1-c1cccs1 returned PolyA inh 0, AHR act 50*, A3A deaminase -1, APOBEC3G inh -10 and Arrestin-AP2 inh -3.
Screening Brc1ccc2[nH]cc(/C=N/N3CCCCC3)c2c1 returned PolyA inh 12, AHR act 83*, A3A deaminase 1, APOBEC3G inh -1, Arrestin-AP2 inh -4, AHR act confirm 33 and PXR counter 22*.
Screening CCOC(=O)c1c(C)n(Cc2ccccc2)c2ccc(OCC(O)Cn3nc(C)nc3C)cc12 (configuration not stated) returned PolyA inh 9, AHR act 12, A3A deaminase 0, APOBEC3G inh 0, Arrestin-AP2 inh 22 and UCH37 inh 1.
CN1CCN(c2ccc([N+](=O)[O-])c(NCC3CCCO3)c2)CC1 (configuration not stated) was read as PolyA inh -13, AHR act 12, A3A deaminase 1, APOBEC3G inh 0, Arrestin-AP2 inh 9 and UCH37 inh 11.
Screening COc1ccccc1/C=C1/C(=NO)C2CCN1CC2 returned UCH37 inh 4.
CCCCCC(=NO)c1c(C)[nH]c2ccccc12 was read as UCH37 inh 1.
For CN1CCN(c2ccc([N+](=O)[O-])c(NN=C3CN4CCC3CC4)c2)CC1 the results were UCH37 inh 8.
`Cc1cnc(-n2c(=S)[nH]c3ccccc3c2=O)s1` gave AHR act 125*, A3A deaminase -3, APOBEC3G inh -11, Arrestin-AP2 inh 26, AHR act confirm 137* and PXR counter 19*.
`CN(CN=C(N)N[N+](=O)[O-])S(=O)(=O)c1ccccc1` gave UCH37 inh 3.
